Assay outcomes from PubChem BioAssay.
Only some compounds are listed: those with a hit (about 3.7% of all), similar ones and a draw of the others.
E-sel inducer: E-selectin induction in HUVECs, primary screen, imaging, HUVEC, immunofluorescence imaging, single point. P16581. normalized: neutral wells 0, TNF-alpha wells 100. activation, % at 7.58 µM. 260,000 compounds, 0.37% hits;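 active means mean E-selectin-positive cell signal at least 10% of the positive control, reached in at least 60% of replicates, without over 20% cell loss; inconclusive means no rule given, readout overlaps actives, possibly toxicity-flagged; inactive means the rest, including those meeting only one limit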
Target sequence (P16581 whole entry, looked up): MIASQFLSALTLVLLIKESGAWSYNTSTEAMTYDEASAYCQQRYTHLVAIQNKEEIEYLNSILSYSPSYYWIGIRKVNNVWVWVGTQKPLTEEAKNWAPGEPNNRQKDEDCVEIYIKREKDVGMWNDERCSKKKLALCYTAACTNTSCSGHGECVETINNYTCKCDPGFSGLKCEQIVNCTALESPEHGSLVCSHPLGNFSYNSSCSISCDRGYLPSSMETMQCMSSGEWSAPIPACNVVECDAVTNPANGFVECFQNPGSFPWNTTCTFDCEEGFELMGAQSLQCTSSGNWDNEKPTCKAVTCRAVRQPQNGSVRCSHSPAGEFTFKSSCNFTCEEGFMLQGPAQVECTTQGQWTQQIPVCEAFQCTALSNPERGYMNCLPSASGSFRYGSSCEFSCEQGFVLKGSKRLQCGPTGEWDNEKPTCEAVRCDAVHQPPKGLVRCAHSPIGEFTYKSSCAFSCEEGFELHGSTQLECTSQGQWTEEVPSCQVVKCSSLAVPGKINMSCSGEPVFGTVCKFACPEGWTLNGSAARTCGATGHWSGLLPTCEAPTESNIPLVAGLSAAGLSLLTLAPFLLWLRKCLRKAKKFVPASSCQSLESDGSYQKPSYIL
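Test system: HUVEC | Signal: Immunofluorescence imaging | Read-out: Percent E-selectin-positive cells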
ERAP1 HTS inh: human ERAP1 aminopeptidase inhibitors, primary screen, biochemical, single point, plate reader | Endoplasmic reticulum aminopeptidase 1 (Homo sapiens), Q9NZ08 | recombinant ERAP1, Leu-AMC fluorescence, 60 min | inhibition, % at 10.7 µM | 340,000 compounds, 0.15% hits | AID 652197, 2013;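 active means mean replicate inhibition of at least 30%, or all replicates individually reaching that 30% level; inactive means mean below 30% and not every replicate reaching it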;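 further: 0% = neutral control wells and 100% = L-leucinethiol positive control wells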
F508del corr: F508del CFTR correction, initial screen, CFBE line, single point. activity (quench increase), % at 7.58 µM. AID 720511, 2013. 350,000 compounds, 0.36% hits. CFBE cells, YFP halide quenching; stimulated with forskolin plus potentiator P3; % fluorescence drop versus neutral controls;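 active means mean added fluorescence quench of at least 8% versus neutral control, with both replicates also reaching 8%; inconclusive means only one of the mean or replicate conditions met; inactive means mean below 8% and not both replicates reaching 8%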;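 further: cells transiently co-express mutant CFTR-F508del with the halide-sensitive YFP; corrector assay measuring rescue of mutant channel to the surface after 24 h compound exposure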
DENV2 CPE rescue: inhibitors of DENV2 cytopathic effect, primary screen, cell-based, plate reader, single concentration. CPE inhibition, % at 9.99 µM. AID 651640, 2012. 350,000 compounds, 1.7% hits. DENV2-infected cells, cytopathic effect rescue; in the data active means CPE inhibition above about 20%, passing the limit was not always enough; inconclusive means no clear call, values can overlap the other calls; tested in BHK-21 cells;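 further: 0% = median of neutral control wells and 100% = median of positive control wells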
FGF22 binding: binders of human FGF22 protein, primary screen, FGF22 synaptogenesis inhibitor project, biophysical, thermal shift, single point. Fibroblast growth factor 22 (Homo sapiens), Q9HCT0. recombinant FGF22 thermal shift, SYPRO orange fluorescence; percent of sucrose octasulfate shift, DMSO zero. activity (Tm shift, normalised), % at 9.99 µM. 340,000 compounds, 1.5% hits. AID 651658, 2012;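 active means mean Tm shift, scaled 0 neutral to 100 positive control, at about 1.3% or above, every replicate too, limit read from the data; inconclusive means no clear call, values can overlap the other calls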
Numbers without * were called inactive; u = inconclusive; x = not tested or not shown.

SMILES | E-sel inducer | ERAP1 HTS inh | F508del corr | DENV2 CPE rescue | FGF22 binding
CC(C)[C@H](NC(=O)c1ccccc1)C(=O)OCC(=O)/C=C1/N(C)c2ccccc2C1(C)C | x | -4 | 8 | 0 | 44*
CC(C)NC(=O)N1C[C@H]2[C@@H](c3ccccc31)[C@H](CO)N2C(=O)C1CCCC1 | 0 | 6 | 0 | 12 | 0
COc1ccc(C(C#N)CC(=O)c2ccc3c(c2)OCO3)cc1OC (stereo not drawn) | 0 | 4 | 14* | 4 | 0
O=C(C[C@H]1C=C[C@H](NC(=O)Nc2ccc3c(c2)OCO3)[C@@H](CO)O1)NCc1ccc(Cl)cc1 | 3 | 8 | 2 | u | 0
C[C@@H]1CCCCO[C@@H](CN(C)Cc2ccncc2)[C@@H](C)CN([C@@H](C)CO)C(=O)c2cc(NC(=O)C3CCCCC3)ccc2O1 | 0 | x | -2 | x | x
CO[C@@H]1CN(C)C(=O)c2cc(NC(=O)C3CC3)ccc2OC[C@H](C)N(C(=O)c2ccccc2)C[C@@H]1C | 0 | -2 | 1 | 1 | 0
O=C(N[C@H]1CC[C@H](CC(=O)N2CCc3ccccc3C2)O[C@@H]1CO)C1CC1 | 0 | 1 | -2 | 3 | 0
O=C(C[C@@H]1CC[C@H](NC(=O)C2CCC2)[C@H](CO)O1)NC1CCCCC1 | 0 | -2 | -2 | 0 | 1
O=C(CCNS(=O)(=O)c1ccccc1C(F)(F)F)N1CCN(C(c2ccccc2)c2ccccc2)CC1 | 0 | 1 | 0 | 92* | 0
CN(Cc1ccccc1)S(=O)(=O)c1ccc(NC(=S)NC(=O)C2CCCC2)cc1 | x | -2 | 14* | 3 | 0
C[C@H](O)C#Cc1cnc2c(c1)C(=O)N([C@@H](C)CO)C[C@H](C)[C@@H](CN(C)Cc1cccc(F)c1)O2 | 0 | -4 | 1 | -1 | 0
COc1ccc(NS(=O)(=O)c2ccc3c(c2)[C@H]2C=CC[C@H]2[C@@H](c2ccc(C(=O)O)cc2)N3)cc1 | 0 | 32* | -3 | 2 | x
C=C(C)C(=O)N1CC2(CC(c3cccc(NC(=O)/C=C\C)c3)=NO2)C[C@H]1C(N)=O (stereo partly drawn) | 0 | -5 | -1 | 128* | 0
O=C(NCCc1ccccc1)[C@H]1[C@H](CO)[C@H]2Cn3c(cccc3=O)[C@@H]1N2C(=O)C1CC1 | 1 | -5 | x | -3 | 0
COc1ccc(CN(C)C[C@@H]2Oc3ccc(NS(=O)(=O)c4cccs4)cc3C(=O)N([C@@H](C)CO)C[C@H]2C)cc1 | -9 | 3 | 1 | 32* | 0
Cc1noc(C)c1NC(=O)Nc1ccc2c(c1)C(=O)N([C@H](C)CO)C[C@@H](C)[C@H](CN(C)Cc1ccc(Cl)c(Cl)c1)OCCCC[C@H](C)O2 | 0 | -4 | -1 | 23* | 0
O=C(CCOc1ccccc1)Nc1ccnn1C1CCN(Cc2ccc(CO)o2)CC1 | 0 | 0 | -4 | 16 | 2.5*
CO[C@H]1CN(C)C(=O)c2ccc(NC(=O)NC(C)C)cc2OC[C@@H](C)N(S(C)(=O)=O)C[C@@H]1C | 0 | x | 0 | 43* | 0
C[C@@H]1CN([C@H](C)CO)C(=O)c2cccc(NC(=O)C3CC3)c2O[C@@H]1CN(C)C(=O)Nc1ccc(F)cc1 | 1 | -3 | 1 | 12 | 0
Cc1noc(C)c1NC(=O)Nc1cccc2c1O[C@@H](CN(C)Cc1ccc(C(=O)O)cc1)[C@@H](C)CN([C@@H](C)CO)C2=O | x | 3 | 1 | 45* | 1
COc1ccc2c(c1)CCC/C2=N/OC(=O)c1ccccc1OC | x | -1 | -2 | 1 | 44*
CC(=O)Nc1cccc(C(=O)OCc2ccc([N+](=O)[O-])cc2)c1 | x | -2 | -3 | -8 | 43*
O=C(O)CCCCCN1C(=O)/C(=C\c2cn(-c3ccccc3)nc2-c2cccs2)SC1=S | x | -1 | 4 | 60* | 0
C[C@@H]1CN([C@H](C)CO)C(=O)Cc2cc(NC(=O)CCN3CCOCC3)ccc2O[C@@H]1CN(C)Cc1ccc(-c2ccccc2)cc1 | 1 | -5 | -2 | 2 | 0
CCC(=O)N1CC2(C1)[C@H](c1ccccc1)[C@@H](CO)N2C(=O)c1ccncc1 | 0 | 1 | -2 | 23* | 0
SMILES | E-sel inducer | ERAP1 HTS inh | F508del corr | DENV2 CPE rescue | FGF22 binding
COc1cccc(COC(=O)CSCC(=O)Nc2ccc(C)cc2)c1OC | x | 0 | x | 72* | 0
O=C1NCCN1Cc1ccc(Cl)cc1 | 0 | -1 | -1 | 3 | 44*
CCNc1nc(SC(C)C(=O)Nc2ccccc2)nc(N(C)C)n1 (stereo not drawn) | 0 | -3 | -3 | 5 | 43*
COc1ccc(-c2ccnc3ncnn23)cc1 | x | 5 | -2 | -7 | 43*
CC1Sc2ccc(S(=O)(=O)NCCc3ccc(S(N)(=O)=O)cc3)cc2NC1=O (stereo not drawn) | x | 4 | -1 | -9 | 0
CCC(=O)Nc1ccc2c(c1)OC[C@H](C)N(C(=O)CN(C)C)C[C@H](C)[C@H](OC)CN(C)C2=O | 0 | 3 | 2 | -12 | 0
C[C@H]1CN([C@@H](C)CO)C(=O)c2cc(NC(=O)NC3CCCCC3)ccc2O[C@@H]1CN(C)S(=O)(=O)c1ccc(Cl)cc1 | 449* | 0 | -1 | 3 | 0
COc1ccc(S(=O)(=O)Cc2ccc(C(=O)NC3CCC(C)CC3)o2)cc1 (stereo not drawn) | 0 | 0 | 0 | -1 | 0
Cn1nnnc1SCC(=O)N1N=C(c2ccc(Cl)cc2)CC1c1ccco1 (stereo not drawn) | 0 | 1 | 2 | -3 | 0
C[C@@H]1CCCCO[C@H](CN(C)S(=O)(=O)c2cccs2)[C@@H](C)CN([C@H](C)CO)C(=O)c2cc(NS(=O)(=O)c3ccc(Cl)cc3)ccc2O1 | x | 0 | 1 | 19 | 1.6*
O=C(C1CCC1)N1CC[C@@H]2[C@@H](CO)Nc3ccc(C#Cc4ccc(F)cc4)cc3[C@@H]21 | 38* | -10 | 4 | 15 | x
c1ccc(-c2cc3c(N4CCN(c5ncccn5)CC4)ncnc3s2)cc1 | 3 | -4 | 0 | 4 | 44*
C[C@H](CO)N1C[C@H](C)[C@H](CN(C)Cc2ccc(C(=O)O)cc2)OCCCC[C@H](C)Oc2ccc(NC(=O)c3ccccc3)cc2C1=O | 1 | 3 | -1 | 0 | 0
Cc1noc(C)c1C(=O)N(C)C[C@@H]1OCc2ccccc2-c2c(n(C)c3ccccc23)C(=O)N([C@@H](C)CO)C[C@@H]1C | 0 | -1 | 1 | 2 | 0
O=C(Nc1cccc(S(=O)(=O)NCc2ccco2)c1)c1cccc(Cl)c1 | 200* | 0 | 2 | u | 0
CCC(=O)N1[C@H](C#N)[C@H](c2ccccc2-c2cccc(C)c2)[C@H]1CO | 0 | 2 | 0 | -1 | 0
